In ChEMBL document CHEMBL1122747, “Potential antitumor agents. 42. Structure-activity relationships for acridine-substituted dimethyl phosphoramidate derivatives of 9-anilinoacridine” (J Med Chem, 1984):

Assays:
[1] = system: P388; assay: In vivo dose of drug needed for a percentage increase of 50% in life span of tumor-bearing mice compared to untreated controls after inoculation of 10e6 P388 leukemia cells; type: functional, Mus musculus
[2] = Binding affinity towards poly[d(A-T)] (fluorometric method); type: ADME
In short: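 Log R for binding to poly[d(A-T)] measured fluorometrically, corrected for quenching.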

[3] = system: P388; assay: In vivo tumor cell selectivity (ILSmax values)for percentage increase in life span of treated animals over that of P388 tumor bearing untreated control animals; type: functional, Mus musculus
[4] = system: P388; assay: In vivo inhibition of P388 in mice for optimal (highest nonacutely toxic) dose (OD); type: functional, Mus musculus
In short: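 F1 (DBA/2J × C57BlJ) mice, 19-21 g, either sex, inoculated with 10^6 P388 leukemia cells on day 0. Drug given ip in 0.1 mL 30% aqueous ethanol on days 1, 5 and 9, as a solution or, at highest doses, as a sonicated suspension. Doses stepped down from a toxic level at 0.67-fold intervals. Groups of six mice; ILS relative to 20-30 controls. OD is the highest nonacutely toxic daily dose.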

[5] = Lipophilicity (Rm) (liquid chromatography); type: physicochemical
In short: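 Rm is measured for drug cations at pH 2 by liquid-liquid chromatography on a cellulose support.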

[6] = system: L1210; assay: In vitro test for 50% reduction of cell number (of control) after 70 hr incubation with cultures of murine L1210 leukemia cells; type: functional; details: Mus musculus, L1210, 70 h; read-out: ID50 (the source's name)
[7] = system: P388; assay: Dose of drug needed to provide a percentage increase in life span of tumor-bearing mice in vivo of […]% compared to untreated controls after inoculation of 10e6 P388 leukemia cells; h=ILS of >50% could not be obtained at any dose level; type: functional, organism-based; details: Mus musculus

Compound	D50 [1] [mg/kg/day]	Log K [2]	Activity [3] [%]	OD [4] [mg/kg/day]	Rm [5]	IC50 [6] [nM]	D50 [7]
COP(=O)(Nc1ccc(Nc2c3ccccc3nc3ccccc23)cc1)OC	15	6.26	107	45	0.34	15	–
CS(=O)(=O)Nc1ccc(Nc2c3ccccc3nc3cc([N+](=O)[O-])ccc23)cc1	–	6.51	43	8.9	-0.18	90	ILS not obtained
CS(=O)(=O)Nc1ccc(Nc2c3ccccc3nc3ccccc23)cc1	35	–	102	150	0	35	–
COc1cc(NS(C)(=O)=O)ccc1Nc1c2ccccc2nc2ccc(C)cc12	–	5.35	34	69	0.4	1400	ILS not obtained
COc1cc(NS(C)(=O)=O)ccc1Nc1c2ccccc2nc2c(C)cccc12	4	6.03	172	20	0.25	30	–
COc1cc(NS(C)(=O)=O)ccc1Nc1c2ccccc2nc2ccccc12 [AMSACRINE]	3	5.57	58	–	0.18	–	–
COc1cccc2c(Nc3ccc(NS(C)(=O)=O)cc3)c3ccccc3nc12	125	6.24	58	150	0.01	45	–
COP(=O)(Nc1ccc(Nc2c3ccccc3nc3cc(S(C)(=O)=O)ccc23)cc1)OC	–	5.63	–	150	-0.14	> 1500	ILS not obtained
Cc1cccc2c(Nc3ccc(NS(C)(=O)=O)cc3)c3ccccc3nc12	50	6.52	75	66	0.07	17	–
CS(=O)(=O)Nc1ccc(Nc2c3ccccc3nc3cc(Cl)ccc23)cc1	60	6.89	53	65	0.14	50	–
CNC(=O)c1cccc2c(Nc3ccc(NS(C)(=O)=O)cc3OC)c3ccccc3nc12	8	5.54	127	30	0.06	270	–
CNC(=O)c1cccc2c(Nc3ccc(NP(=O)(OC)OC)cc3)c3ccccc3nc12	60	6.46	56	66	0.18	97	–
Cc1ccc2c(Nc3ccc(NS(C)(=O)=O)cc3)c3ccccc3nc2c1	27	6.41	73	50	0.24	8	–
CNC(=O)c1cccc2c(Nc3ccc(NP(=O)(OC)OC)cc3OC)c3ccccc3nc12	13	5.94	–	30	0.28	18	–
COP(=O)(Nc1ccc(Nc2c3ccccc3nc3cc(C)ccc23)cc1)OC	6	6.77	84	20	0.49	7	–
CS(=O)(=O)Nc1ccc(Nc2c3ccccc3nc3cc(N)ccc23)cc1	8	6.82	67	8.9	-0.18	10	–
COc1cc(NS(C)(=O)=O)ccc1Nc1c2ccccc2nc2cc(Br)ccc12	4	6.29	133	20	0.34	50	–
COc1cc(NS(C)(=O)=O)ccc1Nc1c2ccccc2nc2c(OC)cccc12	8	5.94	139	30	0.19	40	–
COc1cccc2c(Nc3ccc(NP(=O)(OC)OC)cc3)c3ccccc3nc12	45	6.53	50	45	0.33	20	–
COP(=O)(Nc1ccc(Nc2c3ccccc3nc3cc(N)ccc23)cc1)OC	5	6.9	58	5.9	0.06	385	–
COc1cc(NP(=O)(OC)OC)ccc1Nc1c2ccccc2nc2c(OC)cccc12	6	6.09	76	9	0.47	12	–
COc1cc(NP(=O)(OC)OC)ccc1Nc1c2ccccc2nc2cc(Br)ccc12	4	6.44	83	13.3	0.57	5	–
COP(=O)(Nc1ccc(Nc2c3ccccc3nc3c(C)cccc23)cc1)OC	9	6.75	–	20	0.46	9	–
COc1cc(NP(=O)(OC)OC)ccc1Nc1c2ccccc2nc2ccccc12	3.5	5.64	67	8.9	0.47	70	–
COc1cc(NP(=O)(OC)OC)ccc1Nc1c2ccccc2nc2cc(Cl)ccc12	5.5	6.4	91	13.3	0.61	12	–
COc1cc(NS(C)(=O)=O)ccc1Nc1c2ccccc2nc2cc(Cl)ccc12	5	6.06	232	20	0.32	70	–
COc1cc(NP(=O)(OC)OC)ccc1Nc1c2ccccc2nc2c(C)cccc12	3	6.16	–	8.9	0.44	18	–
COP(=O)(Nc1ccc(Nc2c3ccccc3nc3cc(Br)ccc23)cc1)OC	20	6.56	110	65	0.47	15	–
COP(=O)(Nc1ccc(Nc2c3ccccc3nc3cc(Cl)ccc23)cc1)OC	35	7	62	45	0.46	16	–
